Data taken from ChEMBL document CHEMBL4339229, “Chalcones and Chalcone-mimetic Derivatives as Notch Inhibitors in a Model of T-cell Acute Lymphoblastic Leukemia” (ACS Med Chem Lett, 2019).
Activity calls are given as the source filed them.

Key:
KOPTK1 [1] = assay: Antiproliferative activity against human KOPTK1 cells harboring activating Notch1 gene mutations assessed as reduction in cell viability at 2.5 uM incubated for 36 hrs by MTS assay; assay type: functional
Summary of the method: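 Single-point MTS viability screen in KOPTK1 T-ALL cells: 2.5 μM compound or DMSO vehicle for 36 h; viability expressed relative to DMSO; 30% viability decrease used as screening threshold; two independent experiments in triplicate, mean ± SEM.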

[2] = target: Neurogenic locus notch homolog protein 1 (Homo sapiens) (UniProt P46531); assay: Inhibition of NOTCH1 signalling in human KOPTK1 cells harboring activating Notch1 gene mutations assessed as reduction in N1Val protein expression at 2.5 uM incubated for 36 hrs by Western blot analysis; assay type: cell-based
Neurogenic locus notch homolog protein 1 (Homo sapiens), sequence (P46531 whole entry, the tested form may be a part): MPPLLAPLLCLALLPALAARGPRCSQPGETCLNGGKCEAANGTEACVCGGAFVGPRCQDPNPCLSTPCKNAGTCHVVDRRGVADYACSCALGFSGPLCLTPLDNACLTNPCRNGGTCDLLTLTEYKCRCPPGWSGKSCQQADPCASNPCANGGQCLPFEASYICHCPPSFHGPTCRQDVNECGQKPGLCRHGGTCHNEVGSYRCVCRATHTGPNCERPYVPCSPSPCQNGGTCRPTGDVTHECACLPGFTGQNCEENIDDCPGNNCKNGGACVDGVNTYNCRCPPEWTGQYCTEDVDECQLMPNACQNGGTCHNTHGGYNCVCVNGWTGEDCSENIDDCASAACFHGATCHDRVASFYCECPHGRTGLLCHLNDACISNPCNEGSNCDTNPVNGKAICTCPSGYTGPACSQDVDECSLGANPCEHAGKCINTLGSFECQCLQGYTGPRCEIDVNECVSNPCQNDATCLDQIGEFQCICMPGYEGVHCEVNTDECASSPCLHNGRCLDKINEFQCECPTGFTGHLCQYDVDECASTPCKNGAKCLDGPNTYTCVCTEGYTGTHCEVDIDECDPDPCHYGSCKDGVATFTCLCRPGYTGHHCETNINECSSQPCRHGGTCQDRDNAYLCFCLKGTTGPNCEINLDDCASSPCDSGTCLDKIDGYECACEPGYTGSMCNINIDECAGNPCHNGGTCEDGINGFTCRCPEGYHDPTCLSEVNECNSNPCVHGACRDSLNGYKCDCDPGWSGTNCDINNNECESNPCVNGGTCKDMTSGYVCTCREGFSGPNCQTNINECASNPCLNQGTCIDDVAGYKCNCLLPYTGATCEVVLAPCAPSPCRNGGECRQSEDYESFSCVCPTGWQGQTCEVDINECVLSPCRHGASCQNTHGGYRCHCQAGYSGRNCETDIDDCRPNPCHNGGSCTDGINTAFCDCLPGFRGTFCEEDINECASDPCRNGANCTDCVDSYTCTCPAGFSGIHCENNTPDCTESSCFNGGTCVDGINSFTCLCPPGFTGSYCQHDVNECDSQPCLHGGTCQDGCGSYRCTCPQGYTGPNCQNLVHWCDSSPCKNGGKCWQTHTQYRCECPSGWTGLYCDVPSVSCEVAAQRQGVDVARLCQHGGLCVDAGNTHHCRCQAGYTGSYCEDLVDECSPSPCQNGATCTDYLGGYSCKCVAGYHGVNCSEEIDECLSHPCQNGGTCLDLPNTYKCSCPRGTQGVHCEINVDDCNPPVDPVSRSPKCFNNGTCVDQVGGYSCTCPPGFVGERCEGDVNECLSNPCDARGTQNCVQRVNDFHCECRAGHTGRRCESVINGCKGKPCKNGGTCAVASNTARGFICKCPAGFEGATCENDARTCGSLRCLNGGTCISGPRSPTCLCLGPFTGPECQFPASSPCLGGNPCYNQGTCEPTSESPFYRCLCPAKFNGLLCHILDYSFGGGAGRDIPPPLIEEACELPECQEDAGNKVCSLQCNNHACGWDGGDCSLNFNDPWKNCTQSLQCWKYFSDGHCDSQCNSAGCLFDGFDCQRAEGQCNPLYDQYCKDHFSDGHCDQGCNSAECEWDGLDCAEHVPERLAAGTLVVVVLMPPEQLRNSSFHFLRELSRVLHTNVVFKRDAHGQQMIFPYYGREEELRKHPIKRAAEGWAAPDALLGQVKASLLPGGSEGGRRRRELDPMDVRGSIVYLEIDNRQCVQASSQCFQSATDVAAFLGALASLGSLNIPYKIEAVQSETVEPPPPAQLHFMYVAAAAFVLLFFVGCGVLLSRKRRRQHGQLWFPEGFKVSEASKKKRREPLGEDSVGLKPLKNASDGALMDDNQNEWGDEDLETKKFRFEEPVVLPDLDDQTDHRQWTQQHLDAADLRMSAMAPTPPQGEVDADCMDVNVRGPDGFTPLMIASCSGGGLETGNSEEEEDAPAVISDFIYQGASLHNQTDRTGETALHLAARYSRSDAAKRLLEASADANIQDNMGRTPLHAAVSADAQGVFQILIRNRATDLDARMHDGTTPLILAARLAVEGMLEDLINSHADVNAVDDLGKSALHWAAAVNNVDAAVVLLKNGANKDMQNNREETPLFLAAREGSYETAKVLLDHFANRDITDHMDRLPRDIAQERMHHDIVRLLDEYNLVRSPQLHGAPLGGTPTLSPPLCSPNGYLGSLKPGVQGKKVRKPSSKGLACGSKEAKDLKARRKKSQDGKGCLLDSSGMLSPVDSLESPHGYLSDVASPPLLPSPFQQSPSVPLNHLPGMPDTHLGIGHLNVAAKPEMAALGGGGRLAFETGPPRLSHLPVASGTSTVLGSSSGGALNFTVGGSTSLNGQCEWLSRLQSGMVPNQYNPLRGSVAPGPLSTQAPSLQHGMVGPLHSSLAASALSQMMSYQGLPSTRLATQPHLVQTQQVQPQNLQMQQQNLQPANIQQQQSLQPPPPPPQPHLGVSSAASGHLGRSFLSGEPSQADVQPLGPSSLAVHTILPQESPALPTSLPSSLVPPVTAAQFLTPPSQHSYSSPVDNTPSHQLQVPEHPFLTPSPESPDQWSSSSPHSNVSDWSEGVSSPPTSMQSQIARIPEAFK
Summary of the method: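 KOPTK1 cells exposed 36 h to 2.5 μM compound or DMSO; endogenous activated Notch1 intracellular domain (N1Val) detected by Western blot with β-actin loading control; relative levels quantified by optical densitometry versus DMSO.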

[3] = target: Neurogenic locus notch homolog protein 1 (Homo sapiens) (UniProt P46531); assay: Inhibition of NOTCH1 signalling in human KOPTK1 cells harboring activating Notch1 gene mutations assessed as reduction in DELTEX1 mRNA expression at 2.5 uM incubated for 36 hrs by RT-PCR analysis; assay type: cell-based
Summary of the method: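 DELTEX1 (DTX1) relative gene expression measured in KOPTK1 cells after 36 h with 2.5 μM compound or DMSO vehicle; three independent experiments in triplicate, mean ± SEM.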

KOPTK1 [4] = assay: Antiproliferative activity against human KOPTK1 cells harboring activating Notch1 gene mutations assessed as reduction in cell viability incubated for 36 hrs by MTS assay; assay type: functional, cell-based; conditions: KOPTK1, 36 h
Summary of the method: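 Dose–response MTS proliferation assay in KOPTK1 cells at 0, 0.5, 1, 2.5, 5, 10, 20 and 50 μM for 36 h; IC50 taken as half-maximal growth-inhibitory concentration; three independent experiments in triplicate, mean ± SD.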

KOPTK1 [5] = assay: Induction of cell death in human KOPTK1 cells harboring activating Notch1 gene mutations assessed as increase in p27kip protein expression at 2.5 uM incubated for 36 hrs by Western blot analysis; assay type: functional, cell-based
Summary of the method: (§1)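 Western blot of KOPTK1 lysates probed for p27kip, full-length and cleaved PARP, β-actin as loading control.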

KOPTK1 [6] = assay: Induction of cell death in human KOPTK1 cells harboring activating Notch1 gene mutations assessed as increase in cleaved PARP protein expression at 2.5 uM incubated for 36 hrs by Western blot analysis; assay type: functional, cell-based; summary of the method: as §1
Jurkat = assay: Antiproliferative activity against human Jurkat cells assessed as reduction in cell viability at 2.5 uM incubated for 36 hrs by MTS assay; assay type: functional, cell-based
HaCaT = assay: Antiproliferative activity against immortalized human HaCaT cells assessed as reduction in cell viability at 2.5 uM incubated for 36 hrs by MTS assay; assay type: functional, cell-based

inhibition [2]	inhibition [3]	SMILES	Activity (KOPTK1 [1])	IC50 (KOPTK1 [4]) [nM]	Activity (KOPTK1 [5])	Activity (KOPTK1 [6])	Activity (Jurkat)	Activity (HaCaT)
Active	Active	COc1ccc2c(c1)CC(C(=O)c1ccc(OC)cc1OC)CC2 (racemic)	>=30%	720	inactive	Active	Active	Active
Active	Active	COc1ccc(C(=O)C2CCc3cc(O)ccc3C2)c(O)c1 (racemic)	>=30%	2460	Active	inactive	–	–
Active	Active	COc1ccc(C(=O)/C=C/c2ccc(O)cc2)c(O)c1	>=30%	1910	–	–	–	–
Active	Active	COc1ccc(C(=O)/C=C/c2ccc(O)c(C)c2)c(O)c1	>=30%	–	Active	Active	–	–
Active	Active	COc1ccc2c(c1)CCC(C(=O)c1ccc(OC)cc1OC)C2 (racemic)	>=30%	1370	inactive	Active	Active	Active
Active	Active	Cc1ccc(C(=O)/C=C/c2ccc(O)cc2)cc1	>=30%	3830	Active	inactive	–	–
